Assay outcomes deposited in PubChem by several laboratories.
This is a sample that favours compounds with a hit; in the whole collection about 4.3% have one here.
HTR2A ag: agonists of mouse serotonin 5-HT2A receptor (HTR2A) | activation, % at 7.6 µM | CHO-K1 mHTR2A beta-arrestin complementation, luminescence; percent of 30 µM serotonin response | AID 624169 | hit rate 0.66% among 360,000;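 active = activation above a run cutoff, the mean activation of all tested compounds plus 3 SD, cut at about 14% in these data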
Target sequence (P35363 whole entry, looked up): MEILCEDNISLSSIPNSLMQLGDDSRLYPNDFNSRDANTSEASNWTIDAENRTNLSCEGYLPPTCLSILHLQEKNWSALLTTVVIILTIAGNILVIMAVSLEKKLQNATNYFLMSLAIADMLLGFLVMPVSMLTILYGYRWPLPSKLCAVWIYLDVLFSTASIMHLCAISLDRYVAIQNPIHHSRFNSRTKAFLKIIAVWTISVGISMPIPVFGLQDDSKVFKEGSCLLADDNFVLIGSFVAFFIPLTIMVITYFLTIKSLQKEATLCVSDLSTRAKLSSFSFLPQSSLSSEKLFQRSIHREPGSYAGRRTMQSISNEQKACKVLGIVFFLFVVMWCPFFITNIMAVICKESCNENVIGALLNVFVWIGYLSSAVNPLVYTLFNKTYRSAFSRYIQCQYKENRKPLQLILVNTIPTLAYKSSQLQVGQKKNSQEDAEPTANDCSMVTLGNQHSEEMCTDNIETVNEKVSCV
MC4R ag barr: activates human MC4R beta-arrestin recruitment. AID 540308. P32245. activation, % at 8.9 µM. U2OS MC4R beta-arrestin complementation, luminescence; percent of melanotan II response, DMSO zero. hit rate 0.98% among 360,000;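 active = activation above a per-plate cutoff, the mean activation of sample wells on that plate plus 3 SD, cut at about 8% in these data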
MC4R antagonist: blocks human MC4R cAMP signaling. AID 540295. P32245. hit rate 0.48% among 360,000. inhibition, % at 6.5 µM. MC4R-expressing cells, MTII-stimulated cAMP, LANCE TR-FRET;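 active = inhibition above its plate's cutoff, the mean of tested wells on that plate plus 3 SD, cut at about 29% in these data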
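system = U2OS cells with stable human MC4R expression | also added = Melanotan II challenge after compound preincubation | dosing = one concentration, 6.5 µM nominal | incubation = compound 30 min, challenge 1 h, detection 1 h | measured by = TR-FRET with Eu-cAMP and labeled anti-cAMP, 671 nm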
TAAR1 agonist: agonists of human TAAR1. activation, % at 3 µM. AID 624467. hit rate 0.99% among 360,000. CHO RD-HGA16 TAAR1, Fluo-8 calcium fluorescence; vehicle wells 0%, saturating PEA agonist 100%;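 active = activation above the mean activation of all test compounds in the run plus 3 SD, cut at about 38% in these data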
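test system = CHO RD-HGA16 cells carrying human TAAR1 plus Gα16 | schedule = 17-24 h seeding, 75 min 37 °C dye, 30 min RT | compound dosing = 3 µM single concentration | control set = DMSO and PEA EC100 | replicates = n 1 | signal = Fluo-8 fluorescence, 5 s baseline then 140 s kinetic read | measure = percent activation vs PEA EC100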
TAAR1 antag: human TAAR1 antagonism. Q96RJ0. CHO RD-HGA16 TAAR1, Fluo-8 calcium fluorescence, antagonist. inhibition, % at 3 µM. hit rate 1.5% among 360,000;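 active = inhibition above a per-plate cutoff, the mean inhibition of test compounds on that plate plus 3 SD, cut at about 49% in these data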
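Material: CHO RD-HGA16 cells bearing hTAAR1; compound dosing: one-point dosing, 3 µM nominal final; schedule: dye loading 75 min at 37 °C, then 30 min room temperature; measured by: calcium fluorescence with Fluo-8; control set: vehicle and agonist controls; replication: n of 1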
B2AR ag: agonists of human beta-2 adrenergic receptor inducing internalization. P07550. Am2.2-beta2AR cells, FAP receptor internalization, flow cytometry. response, % (concentration not given with the values). hit rate 0.43% among 340,000. AID 504454;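 active = response above a set limit, near 3 SD of response in nonfluorescent compounds, cut at about 42% in these data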
Hits are given with their value; - = inactive; . = not tested or not shown.

SMILES	HTR2A ag	MC4R ag barr	MC4R antagonist	TAAR1 agonist	TAAR1 antag	B2AR ag
COCCNC(=O)C1(C)CCCN(C(=O)c2ccc(OC)c(OC)c2)C1 (configuration not stated)	-	-	-	-	-	.
COc1cccc(OCCn2c(C)c(/C=N/n3cnnc3)c3ccccc32)c1	-	9.7	-	-	-	-
CCOC(=O)c1c(C)oc2c(F)c(F)c(F)c(F)c2c1=O	-	-	32.6	-	-	43.1
COc1ccc(NS(=O)(=O)c2cc(NC(=O)c3cncc(Br)c3)ccc2OC)cc1	-	-	-	-	50.0	-
O=C1CCCN1CCCNS(=O)(=O)c1cccs1	-	-	-	-	-	-
COc1cccc2cc(C(=O)NC3CC4CCC3C4)oc12 (configuration not stated)	-	-	-	-	-	-
COC(=O)C1=C(O)/C(=C\c2cc(C)n(-c3ccc(F)cc3)c2C)N=C1C	-	-	-	-	-	69
CCCOC(=O)c1ccc(NC(=O)Cc2cccs2)cc1	-	-	-	-	-	-
CCN(CC(=O)Nc1ccc(NC(C)=O)cc1)C(=O)/C=C/c1cn(-c2ccccc2)nc1-c1ccc(F)cc1	-	8.4	-	-	-	-
Cc1cc(O)cc(=O)n1-c1cccc([N+](=O)[O-])c1	.	.	.	-	-	.
Cc1cc(C)c2c(CN3CCCCC3)cc(=O)oc2c1	-	-	-	-	-	-
O=S1(=O)N=C(N2CCCc3ccccc32)c2ccccc21	-	-	-	-	-	-
COc1ccc2[nH]c(O)c(N=NC(=O)c3ccc(NS(=O)(=O)c4cccs4)cc3)c2c1	-	9.0	-	-	-	-
COc1ccc(-n2nc3c(N4CCC(C(=O)NCc5ccccc5C)CC4)nnc(C)c3c2C)cc1	-	-	-	.	.	82.0
CCN1CN(Cc2ccco2)CNC1=S	-	-	-	-	-	48
COc1ccc(/C=N/N=C/c2ccc(OC)c(OC)c2)cc1OC	-	-	-	-	-	-
CC1(C(=O)Nc2ccc3c(c2)OCCO3)CSCC(=O)N1Cc1ccco1 (configuration not stated)	-	.	.	-	-	.
COc1ccc(/C(C)=N/NC(=O)CNC(=O)/C=C\c2ccccc2OC)c(OC)c1	-	-	-	-	-	-
COc1ccc2[nH]c(=O)c(CN(CCO)S(=O)(=O)c3c(C)ccc4nsnc34)cc2c1	-	-	-	-	-	-
CCOc1cc(S(=O)(=O)NC2CCCC2)ccc1Cl	-	-	-	-	-	-
COc1ccccc1-n1nnnc1SCC(=O)NC1CCCCC1	-	-	-	-	-	-
CCOc1ccc(-c2c(C(=O)N/N=C/c3cccnc3)nnn2-c2nonc2N)cc1	-	-	-	-	-	-
COc1cccc(CNC(=O)[C@H]2CCCN2C(=O)[C@H]2CCCN2C(=O)c2ccc(F)c(C(F)(F)F)c2)c1	.	.	.	-	-	.
O=C(Nc1ccc(Cl)c(Cl)c1)Nc1nccs1	-	-	-	43	-	-
Cc1cccc(C)c1NC(=O)CSc1nc(COc2ccccc2)nc2ccccc12	-	-	-	-	-	-
SMILES	HTR2A ag	MC4R ag barr	MC4R antagonist	TAAR1 agonist	TAAR1 antag	B2AR ag
Cc1[nH]c2ccccc2c1CC(=O)Nc1ccc(Nc2cccnc2)c(-c2ccc(C(C)(C)C)cc2)c1	.	.	.	-	-	.
OCc1ccc2c(c1)c(-c1ccc3c(c1)OCCO3)c(-c1ccccc1)n2-c1ccccc1	-	-	-	-	62.0	-
CCCn1c(=O)c(C(=O)NNC(=O)c2ccccc2[N+](=O)[O-])c(O)c2ccccc21	-	-	-	-	-	-
CCCCn1c(N)c(N(CCOC)C(=O)c2ccc3c(c2)OCCO3)c(=O)[nH]c1=O	-	-	-	-	-	-
Cc1nc2ccc(NC(=O)c3ccc(Cl)c(S(=O)(=O)N(C)c4ccccc4)c3)cc2s1	-	-	-	-	51	-
COc1ccccc1/C=C\C=N\n1c(-c2ccc(Cl)cc2)n[nH]c1=S	-	8.9	-	-	-	-
